Key:
A549 cells = test: In-vitro cytotoxicity, crystal violet dye assay; assay type: cell-based, human
[1] = Plasma pharmacokinetics after i.v. administration; assay type: in vivo, BALB/c mice; conditions: DIM-P, 5.0 mg/kg equivalent of DIM-P
How it was run: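 BALB/c mice, randomized (n = 6 per group) and fasted overnight, received a single i.v. dose (DIM-P equivalent 5.0 mg/kg). Plasma was deproteinized with acetonitrile and spun 15 min at 10,000 g. Analysis was C18 HPLC with acetonitrile:water 90:10 at 1.0 mL/min, UV 242 nm. Parameters were derived non-compartmentally.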

Row | Cl [1] [L/h/kg] | Cmax [1] [µg/mL] | K10-HL [1] [hr^−1] | MRT [1] [h] | Vss [1] [L/kg] | AUC0–24 ([1]; non-compartment analysis) [µg·h/mL] | SMILES | IC50 (A549 cells; A549 cells, 72 h) [µM] | IC50 (A549 cells; Homo sapiens, A549, 72 h) [µM]
1 | 0.03774 ± 0.0104 | 216.25 ± 23.59 | 2.98 ± 0.65 | 2.79 ± 1.02 | 0.18598 ± 0.02989 | 124.22 ± 13.65 | c1ccc(-c2ccc(C(c3c[nH]c4ccccc34)c3c[nH]c4ccccc34)cc2)cc1 [DIM-P, DIM-C-pPhC6H5] | 6.8 ± 0.7 | 
2 |  |  |  |  |  |  | CC(=O)O[C@@]12CO[C@@H]1C[C@H](O)[C@@]1(C)C(=O)[C@H](O)C3=C(C)[C@@H](OC(=O)[C@H](O)[C@@H](NC(=O)OC(C)(C)C)c4ccccc4)C[C@@](O)([C@@H](OC(=O)c4ccccc4)[C@H]21)C3(C)C [Doc, Docetaxel, reference compound] |  | 0.02 ± 0.01
